The values below come from ChEMBL document CHEMBL2040834, “Synthesis, crystal structures and electronic properties of isomers of chloro-pyridinylvinyl-1H-indoles” (Eur J Med Chem, 2012).

Data set [1] addresses T1, Tryptophan 2,3-dioxygenase (Homo sapiens, UniProt P48775). Briefly: Inhibition of human purified TDO assessed as formation of kynurenine from N-formylkynurenine preincubated for 10 mins measured after 5 to 20 mins by discontinuous colorimetric method.
A short description of data set [2]: Solubility of the compound in 0.1 M of boric acid at pH 9 by HTS-PCF filter plate analysis. The format is physicochemical. As to conditions: buffer. A digest of the protocol: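 Solubility measured by filter-plate filtration at 2.5% final DMSO. Buffers: pH 1.0 (0.1 M HCl, 20 mM NaCl), pH 7.4 (50 mM phosphate, 30 mM NaCl), pH 9.0 (0.1 M boric acid, 20 mM NaCl). Filtrate quantified by C18 LC/MS with UV detection at 254 nm, using a 5–95% acetonitrile gradient in 0.1% acetic acid.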

Data set [3] has as its target T1, Tryptophan 2,3-dioxygenase. The data set is described as follows: Competitive inhibition of human purified TDO by Henri-Michaelis-Menten equation analysis. The method, boiled down: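 Recombinant human TDO expressed in E. coli, purified. Kynurenine formation read at 480 nm with Ehrlich's reagent after TCA stop and 65 °C hydrolysis. L-Trp and inhibitor concentrations both varied. Initial rates fitted to Henri–Michaelis–Menten equation for competitive Ki; Km obtained from the same data.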

Data set [4] has as its target T1, Tryptophan 2,3-dioxygenase. Briefly: Inhibition of human purified TDO assessed as initial rate of L-Trp oxidation at 100 uM of substrate concentration.

Values after ≈ are worked out from the molar mass of the structure shown.

T1 sequence (P48775 whole entry): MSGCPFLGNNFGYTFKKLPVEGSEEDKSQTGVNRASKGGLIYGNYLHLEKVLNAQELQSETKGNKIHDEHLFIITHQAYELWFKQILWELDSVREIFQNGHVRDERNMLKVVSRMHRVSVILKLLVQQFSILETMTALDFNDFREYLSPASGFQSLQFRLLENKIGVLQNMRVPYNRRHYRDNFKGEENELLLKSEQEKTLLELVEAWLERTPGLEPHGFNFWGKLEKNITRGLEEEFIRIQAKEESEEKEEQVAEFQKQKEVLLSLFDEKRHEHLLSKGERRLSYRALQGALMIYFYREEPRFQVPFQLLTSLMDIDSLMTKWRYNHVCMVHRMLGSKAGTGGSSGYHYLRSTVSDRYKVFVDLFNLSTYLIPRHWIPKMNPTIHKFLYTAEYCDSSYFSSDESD

For `Clc1ccc2[nH]cc(/C=C/c3cccnc3)c2c1`, the half-maximal inhibitory concentration (IC50) in data set [1] was determined as 10 µM. In addition, in data set [2], the solubility came out at 76 mg/mL (≈ 298 mM).

Regarding `Clc1cccc2c(/C=C/c3cccnc3)c[nH]c12`, the values for the IC50 in data set [1] and in data set [4] were over 50 µM and 32 µM, respectively. The molecule further showed a Ki in data set [3] of 21 µM. In data set [2], this molecule showed a solubility of 6 mg/mL (≈ 23.6 mM).

For `Clc1ccc2c(/C=C/c3cccnc3)c[nH]c2c1`, in data set [1], the IC50 came to 5 µM. For the same molecule, in data set [2], the solubility turned out to be 32.1 mg/mL (≈ 126 mM).

What is called IC50 is the point on the concentration scale where inhibition reaches its midpoint. A word on the solubility: it is the dissolved amount per volume that the medium holds. A higher solubility goes with a readily soluble substance. One may read the Ki as the dissociation constant of the complex between target and ligand, obtained from inhibition or displacement.
